Measured values: ChEMBL document CHEMBL1159121, “Synthesis, in vitro structure-activity relationship, and in vivo studies of 2-arylthiazolidine-4-carboxylic acid amides as anticancer agents” (Bioorg Med Chem, 2010)

Tests used:
PC-3 = assay: Antiproliferative activity against human PC3 cells after 96 hrs by SRB assay; type: functional, cell-based; conditions: PC-3, 96 h
RH7777 [1] = assay: Selectivity ratio of IC50 for rat RH7777 cells to IC50 for human prostate cancer cells
In short: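 Ratio of RH7777 IC50 to the mean IC50 over four prostate lines (DU 145, PC-3, LNCaP, PPC-1). Prostate lines grown in RPMI1640/10% FBS and RH7777 in DMEM/10% FBS. Read by SRB (0.4%) at 540 nm; IC50 by nonlinear regression.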

[2] = Cytotoxicity against human fibroblasts after 48 hrs by SRB assay; type: cell-based; conditions: Fibroblast
In short: (§1)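 Melanoma lines and control fibroblasts grown at 37 °C, 5% CO2, then exposed to a wide concentration range for 48 h in round-bottom 96-well plates. Fixed with 10% TCA, stained with SRB, protein read at 560 nm. IC50 (50% growth inhibition versus untreated) obtained by nonlinear regression.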

[3] = Selectivity ratio of IC50 for human fibroblasts to IC50 for human melanoma cells; type: ADME; conditions: human fibroblasts and human melanoma cells, read-out: Ratio IC50
DU-145 = assay: Antiproliferative activity against human DU145 cells after 96 hrs by SRB assay; type: functional, cell-based; conditions: DU-145, 96 h
In short: (§2)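 Prostate lines in RPMI1640/10% FBS; RH7777 in DMEM/10% FBS. Cells TCA-fixed, stained with 0.4% SRB, absorbance read at 540 nm. IC50 from nonlinear regression of % survival against concentration.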

[4] = Antiproliferative activity against mouse B16-F1 cells after 48 hrs by SRB assay; type: functional, cell-based; conditions: B16-F1, 48 h; in short: as §1
[5] = Antiproliferative activity against human WM164 cells after 48 hrs by SRB assay; type: functional, cell-based; conditions: WM164, 48 h; in short: as §1
A-375 = assay: Antiproliferative activity against human A375 cells after 48 hrs by SRB assay; type: functional, cell-based; conditions: A-375, 48 h; in short: as §1
RH7777 [6] = assay: Cytotoxicity against rat RH7777 cells after 96 hrs by SRB assay; type: cell-based; conditions: RH7777, 96 h; in short: as §2
LNCaP = assay: Antiproliferative activity against human LNCAP cells after 96 hrs by SRB assay; type: functional, cell-based; in short: as §2
PPC-1 = assay: Antiproliferative activity against human PPC1 cells after 96 hrs by SRB assay; type: functional, cell-based; conditions: PPC-1, 96 h; in short: as §2

Structure (SMILES) | IC50 (PC-3) | Ratio IC50 (RH7777 [1]) | IC50 [2] | selectivity ratio [3] | IC50 (DU-145) | IC50 [4] | IC50 [5] | IC50 (A-375) | IC50 (RH7777 [6]) | IC50 (LNCaP) | IC50 (PPC-1)
CCCCCCCCCCCCCCCCNC(=O)[C@@H]1CSC(c2cccc(OC)c2)N1 (mixture of isomers) | 1 µM | 5.1 | 2.5 µM | 1.3 | 1.1 µM | 3 µM | 1.2 µM | 1.8 µM | 3.6 µM | 0.5 µM | 0.2 µM
CNC(=O)c1cc(Oc2ccc(NC(=O)Nc3ccc(Cl)c(C(F)(F)F)c3)cc2)ccn1 [SORAFENIB] |  |  |  | 3 |  | 4.9 µM | 5 µM |  |  |  | 
CCCCCCCCCCNC(=O)[C@@H]1CSC(c2cc(OC)c(OC)c(OC)c2)N1 (mixture of isomers) | 4.4 µM |  |  |  | 4.1 µM |  |  |  | 6 µM | 2.2 µM | 2.1 µM
CCCCCCCCCCCCCCCCNC(=O)[C@@H]1CSC(c2ccc(NC(N)=O)cc2)N1 (mixture of isomers) | 2.5 µM | 3.4 | 7.2 µM | 1.8 | 3.2 µM |  | 1.7 µM | 3.6 µM | 6.7 µM | 1.8 µM | 0.5 µM
CC(=O)Nc1ccc(C2N[C@H](C(=O)Nc3ccc(-c4ccccc4)cc3)CS2)cc1 (mixture of isomers) | 7.6 µM | 2 | 33.4 µM | 6.3 | 5 µM | 5.7 µM | 4.1 µM | 6.2 µM | 9.5 µM | 3.5 µM | 2.9 µM
CC(=O)Nc1ccc(C2N[C@H](C(=O)NC3C4CC5CC(C4)CC3C5)CS2)cc1 (mixture of isomers) | > 20 µM |  | > 100 µM |  | > 20 µM | 108 µM | 64.4 µM | 66 µM | > 20 µM | 9.7 µM | > 20 µM
CCCCCCCCCCCCCCCCNC(=O)CNCc1ccc(NC(C)=O)cc1 |  |  | 24 µM |  |  |  | 10.2 µM | 11.9 µM |  |  | 
CCCCCCCCCCCCCCCCNC(=O)[C@@H](N)CSC |  |  | 61.2 µM |  |  |  | 14.4 µM | 12.9 µM |  |  | 
CC(=O)Nc1ccc(C2N[C@H](C(=O)Nc3nc4ccccc4s3)CS2)cc1 (mixture of isomers) | > 20 µM |  | > 100 µM |  | > 20 µM | 55.3 µM | > 100 µM | 45.9 µM | > 20 µM | > 20 µM | > 20 µM
CCCCCCCCCCCCCCCCOC(=O)[C@@H]1CSC(c2ccc(NC(C)=O)cc2)N1 (mixture of isomers) | > 20 µM |  | > 100 µM |  | > 20 µM | 41.9 µM | 18.5 µM | 28 µM | > 20 µM | > 20 µM | > 20 µM
CCCCCCCCCCCCCCCCNC(=O)[C@@H]1CSC(c2ccccc2NC(C)=O)N1 (mixture of isomers) | 2.7 µM | 4.4 | 27.8 µM | 3.9 | 4.6 µM | 8 µM | 3.9 µM | 9.3 µM | 13.2 µM | 3.3 µM | 1.5 µM
CC(=O)Nc1ccc(C2N[C@H](C(=O)NC34CC5CC(CC(C5)C3)C4)CS2)cc1 (mixture of isomers) | > 20 µM |  | > 100 µM |  | > 20 µM | 96.5 µM | 128 µM | 138 µM | > 20 µM | 5.7 µM | > 20 µM
CCCCCCCCC/C=C/CCCCCCCNC(=O)[C@@H]1CSC(c2ccccc2)N1 (mixture of isomers) | 2.1 µM | 6.5 | 12.4 µM | 2.1 | 1.5 µM | 10.1 µM |  | 5.3 µM | 8.9 µM | 1.4 µM | 0.6 µM
CCCCCCCCCCCCCCCCNC(=O)[C@@H]1CSC(c2ccc(N)cc2)N1 (mixture of isomers) | 2.4 µM | 5.3 |  |  | 2.6 µM |  |  |  | 9.4 µM | 1.5 µM | 0.6 µM
CCCCCCCCCCCCCCCCNC(=O)[C@@H](N)CSCc1ccccc1 |  |  | 16.4 µM |  |  |  | 12.8 µM | 15.1 µM |  |  | 
CCCCCCCCCCCCNC(=O)[C@@H]1CSC(c2ccc(N)cc2)N1 (mixture of isomers) | 2.9 µM | 3.4 |  |  | 2.4 µM |  |  |  | 7.3 µM | 2 µM | 1.2 µM
CCCCCCCCCCCCCCNC(=O)[C@H]1CSC(c2cc(OC)c(OC)c(OC)c2)N1 (mixture of isomers) | 2.9 µM |  |  |  | 2.1 µM |  |  |  | 5.8 µM | 1.9 µM | 0.7 µM
CCCCCCCCCCCCCCCCNC(=O)[C@H](CSC)NCc1ccc(NC(C)=O)cc1 |  |  | > 100 µM |  |  |  | 145 µM | 108 µM |  |  | 
CCCCCCCCCCCCCCCCCCN(C)C(=O)[C@@H]1CSC(c2ccc(NC(C)=O)cc2)N1 (mixture of isomers) | 3.7 µM | 3.6 | > 100 µM |  | 3.9 µM | 18.9 µM | 10.7 µM | 20.6 µM | 9.2 µM | 1.8 µM | 0.8 µM
CN(C)/N=N/c1[nH]cnc1C(N)=O [DACARBAZINE] |  |  | > 100 µM |  |  | > 100 µM | > 100 µM | > 100 µM |  |  | 
CCCCCCCCCCCCCCCCNC(=O)[C@@H]1CSC(c2ccc(NS(C)(=O)=O)cc2)N1 (mixture of isomers) | > 20 µM |  | > 100 µM |  | > 20 µM | 114 µM | 18.6 µM | 50.6 µM | > 20 µM | 4.8 µM | 1.1 µM
CCCCCCCCCCCCCCNC(=O)[C@@H]1CSC(c2cc(OC)c(OC)c(OC)c2)N1 (mixture of isomers) | 2.6 µM |  |  |  | 2.2 µM |  |  |  | 6.1 µM | 2 µM | 0.6 µM
CC(=O)Nc1ccc(C2N[C@H](C(=O)Nc3ccc4c(c3)Cc3ccccc3-4)CS2)cc1 (mixture of isomers) |  |  |  | 11.3 |  |  |  |  |  |  | 
CCCCCCCCCCCCCCCCNC(=O)[C@@H]1CSC(c2ccc(OC)cc2)N1 (mixture of isomers) | 2.7 µM | 5.3 |  | 5.1 | 2.2 µM | 2.3 µM | 1 µM | 1.5 µM | 8.4 µM | 1.1 µM | 0.4 µM
CCCCCCCCCCCCCCCCNC(=O)[C@@H]1CSC(c2ccccc2)N1 (mixture of isomers) |  |  | 2.2 µM |  |  |  | 0.7 µM |  |  |  | 
CCCCCCCCCCCCNC(=O)[C@@H]1CSC(c2cc(OC)c(OC)c(OC)c2)N1 (mixture of isomers) | 2.9 µM |  |  |  | 2.8 µM |  |  |  | 6.5 µM | 1.4 µM | 1 µM
CCCCCCCCNC(=O)[C@@H]1CSC(c2cc(OC)c(OC)c(OC)c2)N1 (mixture of isomers) | > 20 µM |  |  |  | 17.3 µM |  |  |  | > 20 µM | 2.7 µM | 14 µM
